{"source": "paper PMC6703927", "about": "(ACS chemical neuroscience, 2019)", "key": {"DAT W84L": {"test_system": "DAT W84L", "settings": "cited from earlier work"}, "DAT [1]": {"biological_target": "T1, DAT (Rattus norvegicus, UniProt P23977)", "T1 sequence (P23977 whole entry)": "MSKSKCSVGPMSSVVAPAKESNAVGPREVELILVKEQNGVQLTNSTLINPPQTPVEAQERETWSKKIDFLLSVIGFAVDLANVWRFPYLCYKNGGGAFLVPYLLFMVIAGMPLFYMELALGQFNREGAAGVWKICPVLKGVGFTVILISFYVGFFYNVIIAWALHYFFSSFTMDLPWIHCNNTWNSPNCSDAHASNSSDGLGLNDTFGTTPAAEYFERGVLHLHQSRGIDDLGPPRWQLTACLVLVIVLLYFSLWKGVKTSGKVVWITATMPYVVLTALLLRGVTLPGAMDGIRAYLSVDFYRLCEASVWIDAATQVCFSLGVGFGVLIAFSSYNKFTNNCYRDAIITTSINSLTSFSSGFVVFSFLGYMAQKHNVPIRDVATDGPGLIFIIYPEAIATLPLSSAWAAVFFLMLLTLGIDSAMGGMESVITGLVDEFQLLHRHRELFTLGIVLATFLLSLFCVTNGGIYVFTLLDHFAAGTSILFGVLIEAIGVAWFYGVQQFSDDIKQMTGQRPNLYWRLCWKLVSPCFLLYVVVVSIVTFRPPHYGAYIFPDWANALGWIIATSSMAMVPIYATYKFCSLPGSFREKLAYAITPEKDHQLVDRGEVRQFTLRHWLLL", "test": "Synaptosomal dopamine uptake assay, striatal synaptosomes", "assay_type": "biochemical"}, "hDAT Y156F": {"test_system": "hDAT Y156F", "settings": "cited from earlier work"}, "hSERT": {"biological_target": "hSERT (Homo sapiens, UniProt P31645)", "sequence (P31645 whole entry)": "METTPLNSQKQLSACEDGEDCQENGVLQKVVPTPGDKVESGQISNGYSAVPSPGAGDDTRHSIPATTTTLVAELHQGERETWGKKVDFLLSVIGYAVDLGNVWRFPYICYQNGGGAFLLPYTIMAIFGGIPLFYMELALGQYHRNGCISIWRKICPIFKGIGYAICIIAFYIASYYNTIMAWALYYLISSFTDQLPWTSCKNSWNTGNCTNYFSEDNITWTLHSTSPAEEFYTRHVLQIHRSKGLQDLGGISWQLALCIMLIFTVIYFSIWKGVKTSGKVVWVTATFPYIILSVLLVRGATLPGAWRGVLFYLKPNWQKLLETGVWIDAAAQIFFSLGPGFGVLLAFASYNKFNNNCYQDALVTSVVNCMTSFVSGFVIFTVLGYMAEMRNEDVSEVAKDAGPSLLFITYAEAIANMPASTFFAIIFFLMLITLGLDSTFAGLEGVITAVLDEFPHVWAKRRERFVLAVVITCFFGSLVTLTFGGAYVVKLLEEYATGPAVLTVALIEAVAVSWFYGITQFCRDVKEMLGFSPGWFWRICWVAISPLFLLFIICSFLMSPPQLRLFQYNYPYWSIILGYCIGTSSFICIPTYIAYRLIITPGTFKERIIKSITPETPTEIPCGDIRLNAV", "assay_type": "cell-based", "settings": "hDAT vs SERT", "outline": "(§1)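 MDCK cells stably expressing hDAT, hNET or hSERT were kept in DMEM with 10% FBS, pen/strep and blasticidin (5 μg/mL) at 37 °C, 5% CO2. Radiolabeled neurotransmitter uptake ([3H]-DA, [3H]serotonin) was measured against test compound dose. Results were normalized to percent of the highest response, and IC50 was fitted by nonlinear regression from three independent experiments.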"}, "[2]": {"test_system": "DAT cysteine mutant R544C", "test": "SCAM MTSEA-biotin biotinylation, HEK-293 cells", "assay_type": "cell-based, human", "settings": "20 μM KM822 coincubation", "outline": "(§2)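 SCAM used HEK-293 cells (Lipojet transfection) expressing N-terminally HA-tagged cysteine mutants on the C306A background. Cells were incubated with test compound (20 μM) before MTSEA-biotin labeling. Biotinylated DAT was pulled down on streptavidin beads and immunoblotted with anti-HA antibody. It was normalized to total DAT from unpurified lysates, then to the untreated band.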"}, "DAT-XC/A372C [3]": {"test_system": "DAT-XC/A372C", "test": "SCAM MTSEA-biotin biotinylation, HEK-293 cells", "assay_type": "cell-based, human"}, "[4]": {"test_system": "DAT cysteine mutant T473C", "test": "SCAM MTSEA-biotin biotinylation, HEK-293 cells", "assay_type": "cell-based, human", "settings": "20 μM KM822 coincubation", "outline": "as §2"}, "DAT-XC/W84C [5]": {"biological_target": "T2, DAT-XC/W84C (Homo sapiens, UniProt Q01959, C306A/W84C)", "T2 sequence (Q01959 1-620 W84C/C306A)": "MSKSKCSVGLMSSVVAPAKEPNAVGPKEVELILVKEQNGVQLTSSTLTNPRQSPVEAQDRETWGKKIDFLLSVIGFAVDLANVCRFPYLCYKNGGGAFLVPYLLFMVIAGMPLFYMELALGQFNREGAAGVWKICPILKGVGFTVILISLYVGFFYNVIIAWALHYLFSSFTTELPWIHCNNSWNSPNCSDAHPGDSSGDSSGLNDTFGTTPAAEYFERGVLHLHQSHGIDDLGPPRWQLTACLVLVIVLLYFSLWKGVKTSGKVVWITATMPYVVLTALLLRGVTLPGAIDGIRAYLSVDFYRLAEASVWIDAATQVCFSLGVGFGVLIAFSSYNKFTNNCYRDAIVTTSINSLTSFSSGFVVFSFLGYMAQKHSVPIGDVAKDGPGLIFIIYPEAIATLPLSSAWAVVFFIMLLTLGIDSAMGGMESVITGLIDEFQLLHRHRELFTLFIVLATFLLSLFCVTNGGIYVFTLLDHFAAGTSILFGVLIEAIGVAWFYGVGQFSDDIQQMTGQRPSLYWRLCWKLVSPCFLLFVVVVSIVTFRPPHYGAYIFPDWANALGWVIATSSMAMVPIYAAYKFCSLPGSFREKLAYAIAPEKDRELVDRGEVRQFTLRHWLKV", "test": "SCAM MTSEA-biotin biotinylation, HEK-293 cells", "assay_type": "cell-based"}, "DAT-XC/T316C [6]": {"test_system": "DAT-XC/T316C", "test": "SCAM MTSEA-biotin biotinylation, HEK-293 cells", "assay_type": "cell-based, human", "outline": "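HEK-293 cells (Lipojet transfection) expressed HA-tagged DAT-XC/T316C. […] Streptavidin-purified biotinylated DAT was immunoblotted with anti-HA, normalized to total DAT in unpurified lysate, then to the untreated band. Eight independent experiments were run.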"}, "DAT mutant D476N": {"test_system": "DAT mutant D476N", "test": "DA uptake dose-response inhibition assay, transiently expressed DAT mutant", "assay_type": "cell-based, human", "settings": "D476N vs DAT-WT", "outline": "(§3)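 Mutants were made by site-directed mutagenesis. Single mutants used human WT DAT as background, and double cysteine mutants used C306A-DAT (DAT-XC). DA uptake dose-response gave IC50s from three or more independent experiments. Cysteine mutant IC50s were compared with DAT-XC, and D476 mutant IC50s with DAT-WT, by paired Student's t test.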"}, "DAT mutant D385C": {"test_system": "DAT mutant D385C", "test": "DA uptake dose-response inhibition assay, transiently expressed DAT mutant", "assay_type": "cell-based, human", "settings": "D385C vs DAT-XC", "outline": "as §3"}, "Y335A-DAT": {"biological_target": "Y335A-DAT (Homo sapiens, UniProt Q01959, Y335A)", "sequence (Q01959 whole entry Y335A)": "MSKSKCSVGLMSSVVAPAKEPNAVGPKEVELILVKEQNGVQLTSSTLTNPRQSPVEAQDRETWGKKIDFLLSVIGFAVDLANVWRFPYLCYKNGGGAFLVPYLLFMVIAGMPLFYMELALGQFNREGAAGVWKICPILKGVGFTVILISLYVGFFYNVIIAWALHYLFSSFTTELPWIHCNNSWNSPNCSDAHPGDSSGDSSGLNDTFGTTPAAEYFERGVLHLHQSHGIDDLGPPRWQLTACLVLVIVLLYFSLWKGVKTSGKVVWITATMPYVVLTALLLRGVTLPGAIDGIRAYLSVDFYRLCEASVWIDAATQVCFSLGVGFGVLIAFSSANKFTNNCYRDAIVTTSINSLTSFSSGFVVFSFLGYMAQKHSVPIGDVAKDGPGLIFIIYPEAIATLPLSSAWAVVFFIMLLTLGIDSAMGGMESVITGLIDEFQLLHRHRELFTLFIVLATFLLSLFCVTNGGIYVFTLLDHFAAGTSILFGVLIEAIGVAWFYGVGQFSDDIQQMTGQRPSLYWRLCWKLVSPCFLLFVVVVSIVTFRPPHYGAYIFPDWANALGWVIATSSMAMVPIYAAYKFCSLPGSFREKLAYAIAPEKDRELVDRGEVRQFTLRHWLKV", "test": "DA uptake inhibition assay, transfected COS-7 cells", "assay_type": "cell-based", "outline": "(§4)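 COS-7 cells (DMEM, 10% FBS, pen/strep, 37 °C, 5% CO2) were transiently transfected with WT or mutant human DAT using TransIT-LT1. Dopamine uptake was measured across a dose-response of test compound. Responses were normalized, and IC50 was obtained by nonlinear regression. Means and SEM come from three independent experiments, with the mutant compared against WT-DAT.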"}, "WT-DAT": {"biological_target": "WT-DAT (Homo sapiens, UniProt Q01959)", "sequence (Q01959 whole entry)": "as the sequence (Q01959 whole entry Y335A) above, with A335Y counted along it", "test": "DA uptake inhibition assay, transfected COS-7 cells", "assay_type": "cell-based", "settings": "read-out: IC50 DA uptake inhibition; WT-DAT transfected COS-7 cells"}, "wild type DAT": {"test_system": "wild type DAT", "test": "[3H]-DA uptake kinetic assay, transiently transfected COS-7 cells", "assay_type": "cell-based, human", "settings": "for Vmax of dopamine uptake: vehicle 71.5 ± 6.12", "outline": "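WT human DAT was transiently expressed in COS-7 cells (TransIT-LT1). [3H]-dopamine saturation uptake was run with vehicle, 1 μM or 5 μM test compound. Vmax and Km were obtained from a Michaelis-Menten nonlinear regression fit. Figure data and kinetic constants are averaged over four independent experiments.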"}, "DAT-XC/W84C [7]": {"biological_target": "T2, DAT-XC/W84C", "test": "DA uptake dose-response inhibition assay, transiently expressed DAT mutant", "assay_type": "cell-based", "settings": "W84C vs DAT-XC", "outline": "as §3"}, "Y156F-DAT": {"biological_target": "Y156F-DAT (Homo sapiens, UniProt Q01959, Y156F)", "sequence (Q01959 whole entry Y156F)": "as the sequence (Q01959 whole entry Y335A) above, with Y156F, A335Y counted along it", "test": "DA uptake inhibition assay, transfected COS-7 cells", "assay_type": "cell-based", "outline": "as §4"}, "hNET": {"biological_target": "hNET (Homo sapiens, UniProt P23975)", "sequence (P23975 whole entry)": "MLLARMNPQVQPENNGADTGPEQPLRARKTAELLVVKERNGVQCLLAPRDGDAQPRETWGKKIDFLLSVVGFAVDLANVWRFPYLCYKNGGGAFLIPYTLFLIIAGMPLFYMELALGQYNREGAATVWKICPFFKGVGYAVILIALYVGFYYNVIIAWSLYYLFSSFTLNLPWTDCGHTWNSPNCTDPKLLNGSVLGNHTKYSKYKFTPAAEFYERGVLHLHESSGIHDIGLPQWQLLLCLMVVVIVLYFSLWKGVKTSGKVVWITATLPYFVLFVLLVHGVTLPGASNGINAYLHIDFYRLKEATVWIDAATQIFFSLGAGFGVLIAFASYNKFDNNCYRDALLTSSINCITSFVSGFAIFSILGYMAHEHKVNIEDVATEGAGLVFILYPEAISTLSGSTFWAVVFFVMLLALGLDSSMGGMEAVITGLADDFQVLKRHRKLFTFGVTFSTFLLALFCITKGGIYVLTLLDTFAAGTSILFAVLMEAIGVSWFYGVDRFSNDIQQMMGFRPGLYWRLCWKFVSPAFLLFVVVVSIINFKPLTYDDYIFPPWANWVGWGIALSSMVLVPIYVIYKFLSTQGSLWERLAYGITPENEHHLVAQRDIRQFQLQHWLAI", "assay_type": "cell-based", "settings": "hDAT vs hNET", "outline": "as §1"}, "DAT [8]": {"biological_target": "T1, DAT", "test": "Ex vivo slice fast scan cyclic voltammetry, Nucleus accumbens", "settings": "50 μM KM822, NAc slices", "outline": "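Rats were anesthetized with 2.5% isoflurane for 3 min and decapitated, and coronal NAc slices were cut into oxygenated ACSF (pH 7.4). After 30 min recovery at room temperature, slices were recorded at 32 °C by carbon-fiber microelectrode. Single pulses (400 μA, 4 ms, monophasic) were given every 3 min until baseline stabilized over three stimulations.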"}, "[9]": {"test_system": "DAT cysteine mutant D385C", "test": "SCAM MTSEA-biotin biotinylation, HEK-293 cells", "assay_type": "cell-based, human", "settings": "20 μM KM822 coincubation", "outline": "as §2"}, "DAT Y335A": {"test_system": "DAT Y335A", "settings": "cited from earlier work"}, "DAT-XC/T316C [10]": {"test_system": "DAT-XC/T316C", "settings": "DAT-XC/T316C in the presence of cocaine; cited from earlier work"}, "DAT-XC/A372C [11]": {"test_system": "DAT-XC/A372C", "settings": "DAT-XC/A372C treated with cocaine; cited from earlier work"}}, "data": [{"smiles": "Fc1ccc(C(OCCN2CCN(CCCc3ccccc3)CC2)c2ccc(F)cc2)cc1", "note": "[GBR12909]", "values": [{"measurement": "change of apparent potency in W84 to leucine mutant", "setting": "DAT W84L", "value": "decrease in apparent potency"}, {"measurement": "total DA uptake in striatal synaptosomes", "setting": "DAT [1]; 1 μM GBR12909", "value": "significantly blocked"}]}, {"smiles": "CCCCN1[C@@H]2CC[C@H]1CC(OC(c1ccc(F)cc1)c1ccc(F)cc1)C2", "note": "(some centres unmarked) [JHW-007]", "values": [{"measurement": "potency change by Y156F mutation", "setting": "hDAT Y156F", "value": "significantly reduced"}]}, {"smiles": "CCc1ccc2[nH]c3nc(SCCNS(=O)(=O)c4ccc(NC(C)=O)cc4)nnc3c2c1", "note": "[KM822]", "values": [{"measurement": "potency for hDAT transport inhibition higher than for SERT", "setting": "hSERT", "value": 50, "unit": "folds"}, {"measurement": "effect on MTSEA-biotin biotinylation", "setting": "[2]", "value": "no effect"}, {"measurement": "effect on MTSEA-biotin labeling", "setting": "DAT-XC/A372C [3]; 20 μM KM822", "value": "no significant change"}, {"measurement": "effect on MTSEA-biotin biotinylation", "setting": "[4]", "value": "no effect"}, {"measurement": "effect on MTSEA-biotin biotinylation", "setting": "DAT-XC/W84C [5]; 20 μM KM822 coincubation", "value": "significantly decreased"}, {"measurement": "effect on MTSEA-biotin labeling", "setting": "DAT-XC/T316C [6]; 20 μM KM822", "value": "increased"}, {"measurement": "change of apparent potency in mutant", "setting": "DAT mutant D476N", "value": "lowered"}, {"measurement": "change of apparent potency in mutant", "setting": "DAT mutant D385C", "value": "lowered"}, {"measurement": "potency reduction in Y335A mutant vs WT-DAT", "setting": "Y335A-DAT; COS-7 cells", "value": 3, "unit": "fold"}, {"measurement": "IC50", "setting": "Y335A-DAT; read-out: IC50 DA uptake inhibition, Y335A-DAT transfected COS-7 cells", "value": "12.8 ± 1.4", "unit": "µM"}, {"measurement": "IC50", "setting": "WT-DAT", "value": "3.8 ± 0.88", "unit": "µM"}, {"measurement": "Vmax of dopamine uptake", "setting": "wild type DAT; in the presence of 1 μM KM822", "value": "65.8 ± 8.71", "unit": "μmol/min/well"}, {"measurement": "Vmax of dopamine uptake", "setting": "wild type DAT; in the presence of 5 μM KM822", "value": "57.9 ± 4.15", "unit": "μmol/min/well"}, {"measurement": "manner of dopamine uptake inhibition", "setting": "wild type DAT; uptake kinetics", "value": "noncompetitive"}, {"measurement": "change of potency in mutant", "setting": "DAT-XC/W84C [7]", "value": "increase in potency"}, {"measurement": "potency in Y156F-DAT mutant as compared to WT-DAT", "setting": "Y156F-DAT; COS-7 cells", "value": "unchanged"}, {"measurement": "IC50", "setting": "Y156F-DAT; read-out: IC50 DA uptake inhibition, Y156F-DAT transfected COS-7 cells", "value": "3.3 ± 0.45", "unit": "µM"}, {"measurement": "potency for hDAT transport inhibition higher than for hNET", "setting": "hNET", "value": 30, "unit": "folds"}, {"measurement": "effect on stimulated DA release / cocaine-induced changes in DA release", "setting": "DAT [8]", "value": "did not affect"}, {"measurement": "effect on cocaine-induced inhibition of DA uptake (app Km)", "setting": "DAT [8]; cumulative cocaine, significant at 30 μM cocaine", "value": "significantly reduced"}, {"measurement": "effect on MTSEA-biotin biotinylation", "setting": "[9]", "value": "no effect"}]}, {"smiles": "NC(=O)C[S@+]([O-])C(c1ccccc1)c1ccccc1", "note": "[S-modafinil]", "values": [{"measurement": "potency change by Y156F mutation", "setting": "hDAT Y156F", "value": "significantly reduced"}]}, {"smiles": "CN1[C@@H]2CC[C@H]1C[C@@H](OC(c1ccccc1)c1ccccc1)C2", "note": "[benztropine]", "values": [{"measurement": "change of apparent potency in W84 to leucine mutant", "setting": "DAT W84L", "value": "decrease in apparent potency"}]}, {"smiles": "COC(=O)[C@H]1[C@@H](OC(=O)c2ccccc2)C[C@@H]2CC[C@H]1N2C", "note": "[cocaine]", "values": [{"measurement": "potency change by Y335A mutation", "setting": "DAT Y335A", "value": "markedly impairs"}, {"measurement": "binding affinity change by Y156F mutation", "setting": "hDAT Y156F", "value": "unaffected"}, {"measurement": "change of apparent potency in W84 to leucine mutant", "setting": "DAT W84L", "value": "increased apparent potency"}, {"measurement": "labeling with a maleimide-based biotin molecule", "setting": "DAT-XC/T316C [10]", "value": "increased labeling"}, {"measurement": "effect on MTSEA-biotin labeling", "setting": "DAT-XC/A372C [3]; 100 μM cocaine", "value": "no change in labeling"}, {"measurement": "effect on MTSEA-biotin labeling", "setting": "DAT-XC/W84C [5]; 100 μM cocaine coincubation", "value": "not affected"}, {"measurement": "effect on MTSEA-biotin labeling", "setting": "DAT-XC/T316C [6]; 100 μM cocaine", "value": "increased labeling"}, {"measurement": "labeling with a maleimide-based biotin molecule", "setting": "DAT-XC/A372C [11]", "value": "no change in labeling"}, {"measurement": "total DA uptake in striatal synaptosomes", "setting": "DAT [1]; 100 μM cocaine", "value": "significantly blocked"}]}]}
